From ChEMBL document CHEMBL1140307, “Design and synthesis of alpha-aryloxyphenylacetic acid derivatives: a novel class of PPARalpha/gamma dual agonists with potent antihyperglycemic and lipid modulating activity” (J Med Chem, 2005)

How the values were obtained:
[1] = biological target: T1, Peroxisome proliferator-activated receptor alpha (Homo sapiens, UniProt Q07869); assay: In vitro binding affinity for human PPAR alpha
T1 sequence (Q07869 whole entry): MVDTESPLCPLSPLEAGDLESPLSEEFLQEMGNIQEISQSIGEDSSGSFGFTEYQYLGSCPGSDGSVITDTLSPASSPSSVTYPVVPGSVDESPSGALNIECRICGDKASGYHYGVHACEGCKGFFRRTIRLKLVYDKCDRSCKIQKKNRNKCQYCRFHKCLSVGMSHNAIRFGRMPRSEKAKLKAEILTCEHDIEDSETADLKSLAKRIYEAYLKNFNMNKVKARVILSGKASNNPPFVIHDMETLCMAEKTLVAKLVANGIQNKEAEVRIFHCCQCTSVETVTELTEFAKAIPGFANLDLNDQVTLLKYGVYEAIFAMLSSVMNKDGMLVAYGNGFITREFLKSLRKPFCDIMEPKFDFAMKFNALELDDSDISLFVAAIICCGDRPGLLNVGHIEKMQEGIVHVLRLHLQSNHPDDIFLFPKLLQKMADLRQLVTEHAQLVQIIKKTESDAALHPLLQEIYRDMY

[2] = biological target: T2, Peroxisome proliferator-activated receptor gamma (Homo sapiens, UniProt P37231); assay: In vitro binding affinity for human PPAR gamma
T2 sequence (P37231 whole entry): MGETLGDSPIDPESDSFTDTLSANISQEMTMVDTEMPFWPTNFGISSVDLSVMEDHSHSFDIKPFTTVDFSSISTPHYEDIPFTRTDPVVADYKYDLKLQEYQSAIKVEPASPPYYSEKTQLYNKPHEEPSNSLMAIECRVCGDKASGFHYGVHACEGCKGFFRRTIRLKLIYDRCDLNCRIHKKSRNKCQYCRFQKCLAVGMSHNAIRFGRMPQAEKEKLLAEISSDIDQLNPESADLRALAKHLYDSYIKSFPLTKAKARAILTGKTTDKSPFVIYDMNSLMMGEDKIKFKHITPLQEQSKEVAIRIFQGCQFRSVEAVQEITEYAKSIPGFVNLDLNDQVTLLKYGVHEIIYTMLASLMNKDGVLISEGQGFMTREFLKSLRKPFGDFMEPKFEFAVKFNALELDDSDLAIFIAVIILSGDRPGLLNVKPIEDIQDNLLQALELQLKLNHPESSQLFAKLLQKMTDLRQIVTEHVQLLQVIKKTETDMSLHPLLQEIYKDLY

[3] = biological target: T2, Peroxisome proliferator-activated receptor gamma; assay: Agonist response against human PPAR gamma in transactivation assay; type: functional
[4] = biological target: T3, Peroxisome proliferator-activated receptor alpha (Homo sapiens) (UniProt Q07869); assay: Maximal activation of human Peroxisome proliferator activated receptor alpha
T3 sequence (whole entry): T1 sequence (Q07869 whole entry)
Procedure, shortened: (§1)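 Cell-based transactivation assay using GAL4-PPAR chimeric receptors with a reporter gene carrying a GAL4 response element. The top concentration tested was 3 µM. Values are the mean of three determinations.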

[5] = biological target: T4, Peroxisome proliferator-activated receptor gamma (Homo sapiens) (UniProt P37231); assay: Maximal activation of human Peroxisome proliferator activated receptor gamma; procedure, shortened: as §1
T4 sequence (whole entry): T2 sequence (P37231 whole entry)

[6] = biological target: T1, Peroxisome proliferator-activated receptor alpha; assay: Agonist response against human PPAR alpha in transactivation assay
Canis familiaris [7] = assay: Percentage change in the serum cholesterol upon administration of compound (20 mpk) in dogs; type: functional, Canis lupus familiaris
Procedure, shortened: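 Male Beagle dogs were housed individually on a cholesterol-free chow diet, five per group. Baseline serum cholesterol was taken from weekly jugular bleeds before the study. Compound suspended in 0.5% methylcellulose was gavaged daily for 2 weeks. Serum cholesterol was measured during and after dosing and reported as mean percent change (n = 5).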

Cricetinae gen. sp. [8] = assay: Percentage change in the serum cholesterol upon administration of compound (100 mpk) in hamster; type: functional
Procedure, shortened: (§2)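 Male Golden Syrian hamsters were fed normal rodent chow and dosed orally once daily with compound. Serum total cholesterol and triglyceride were measured and expressed as percent change versus vehicle controls.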

Cricetinae gen. sp. [9] = assay: Percentage change in the serum triglyceride upon administration of compound (100 mpk) in hamster; type: functional; procedure, shortened: as §2
Cricetinae gen. sp. [10] = assay: Effect (100 mpk) on serum cholesterol in hamster; type: functional
Procedure, shortened: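 Male Golden Syrian hamsters on normal rodent chow, dosed orally with test compound (9 days per table legend). Serum total cholesterol and triglyceride were measured in mg/dL. Values are group means, expressed as % change versus the vehicle-treated control group.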

Mesocricetus auratus = species on record: Mesocricetus auratus; assay: Effect (100 mpk) on serum triglyceride in Golden Syrian hamster
Canis familiaris [11] = assay: Percentage change in the serum cholesterol upon administration of compound (100 mpk) in dogs

CCCc1cc2c(oc(=O)n2CC2CC2)c(CCC)c1O[C@H](C(=O)O)c1ccc(C(C)C)cc1
IC50 [1]: 130 nM | IC50 [2]: 120 nM | EC50 [3]: 330 nM

CCC(=O)c1cc(Cl)c(OC(C(=O)O)c2ccccc2)c(Cl)c1 (configuration not stated)
IC50 [1]: 1600 nM | IC50 [2]: > 50000 nM

CCCc1cc(C(=O)CC)cc(CCC)c1O[C@@H](C(=O)O)c1ccc(C(C)C)cc1
IC50 [1]: 3900 nM | IC50 [2]: 2980 nM

CCCc1cc(C(=O)CC)cc(CCC)c1O[C@H](C(=O)O)c1ccc(CC(C)C)cc1
IC50 [1]: 58 nM | IC50 [2]: 220 nM | Maximal activation [4]: 807% | Maximal activation [5]: 66% | EC50 [6]: 39 nM | EC50 [3]: 180 nM

CCCc1c(O[C@H](C(=O)O)c2ccc(C(C)C)cc2)c(Cl)cc2c1oc(=O)n2CC
IC50 [1]: 1410 nM | IC50 [2]: 520 nM | EC50 [3]: 360 nM

CCCc1cc(C(=O)C(C)(C)C)cc(CCC)c1OC(C(=O)O)c1ccccc1 (configuration not stated)
IC50 [1]: 130 nM | IC50 [2]: 2700 nM | EC50 [6]: 160 nM

CCCc1cc2c(=O)n(C3CCCCC3)oc2c(CCC)c1O[C@H](C(=O)O)c1ccc(C(C)C)cc1
IC50 [1]: > 15000 nM | IC50 [2]: 440 nM

CCCc1cc(C(=O)CC)cc(Cl)c1O[C@H](C(=O)O)c1ccc(C(C)C)cc1
IC50 [1]: 260 nM | IC50 [2]: 220 nM | EC50 [6]: 260 nM | EC50 [3]: 360 nM

CCCc1cc2c(oc(=O)n2CC(F)(F)F)c(CCC)c1O[C@H](C(=O)O)c1ccc(C(C)C)cc1
IC50 [1]: 100 nM | IC50 [2]: 110 nM | EC50 [6]: 310 nM | EC50 [3]: 140 nM

CCCc1cc(C(=O)CC)cc(CCC)c1OC(C(=O)O)c1ccccc1 (configuration not stated)
IC50 [1]: 51 nM | IC50 [2]: 2760 nM | EC50 [6]: 100 nM

CCCc1cc(C(=O)CC)cc(CCC)c1CC(C(=O)O)c1ccc(C(C)C)cc1 (configuration not stated)
IC50 [1]: > 15000 nM | IC50 [2]: > 50000 nM

CC(C)OC(=O)C(C)(C)Oc1ccc(C(=O)c2ccc(Cl)cc2)cc1 [FENOFIBRATE]
Change (Canis familiaris [7]): -4.7% | Change (Cricetinae gen. sp. [8]): -29% | Change (Cricetinae gen. sp. [9]): -26% | Cholesterol level (Cricetinae gen. sp. [10]): 91 mg/dL | Triglyceride level (Mesocricetus auratus): 244 mg/dL | Change (Canis familiaris [11]): -23.5%

CCCc1cc(C(=O)CC)cc(CCC)c1O[C@H](C(=O)O)c1ccc(C(F)(F)F)cc1
IC50 [1]: 89 nM | IC50 [2]: 210 nM | EC50 [6]: 250 nM

CCCc1cc2c(=O)n(C)oc2c(CCC)c1O[C@H](C(=O)O)c1ccccc1
IC50 [1]: 850 nM | IC50 [2]: 3800 nM | EC50 [6]: 670 nM | EC50 [3]: 390 nM

CCCc1cc2c(oc(=O)n2C(C)C)c(CCC)c1O[C@H](C(=O)O)c1ccccc1
IC50 [1]: 550 nM | IC50 [2]: 1790 nM

CCCc1cc(C(=O)C(C)C)cc(CCC)c1OC(C(=O)O)c1ccccc1 (configuration not stated)
IC50 [1]: 160 nM | IC50 [2]: 3160 nM | EC50 [6]: 250 nM
